Values after ≈ are worked out from the molar mass of the structure shown. Active and inactive are the calls of the source. The rule behind the calls is not given here.
How the values were obtained:
[1] = Stability of the compound in pH 4 buffer solution at 100 uM after 180 hrs by HPLC analysis; assay type: physicochemical; conditions: read-out: Stability
[2] = Cytotoxicity against human H9 cells assessed as reduction in cell viability after 7 days by MTT assay; assay type: cell-based
In short: (§1)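 MTT viability assay. H9 at 4×10^4 cells/well or PHA-stimulated PBMCs at 5×10^5 cells/well were incubated with serially diluted compound at 37 °C, 5% CO2 for seven days before MTT read-out. CC50 was calculated; mean ± standard deviation of three separate experiments.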

[3] = test system: Human immunodeficiency virus 1; test: Antiviral activity against HIV1 subtype B NL4-3 infected in human H9 cells assessed as reduction in p24 level after 7 days by ELISA; assay type: functional, cell-based; conditions: Human immunodeficiency virus 1, subtype B NL4-3, H9, 168 h
In short: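 H9 cells infected with NL4-3 at MOI 0.03 for 2 h, washed three times, then seeded at 4×10^4 cells/well with serially diluted compound. Incubated 7 days; supernatant p24 measured by in-house ELISA and EC50 calculated. Three separate experiments, mean ± standard deviation.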

[4] = Therapeutic index, ratio of CC50 for human H9 cells to EC50 for HIV1 subtype B NL4-3 infected in human H9 cells
In short: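 Ratio of CC50 to EC50, both measured in H9 cells: MTT cytotoxicity over seven days, and p24 ELISA after 7 days of NL4-3 infection at MOI 0.03.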

[5] = Aqueous solubility in water after 24 to 72 hrs by HPLC based shake flask method; assay type: physicochemical
In short: (§2)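 Equilibrium shake-flask solubility: excess compound placed in water, methanol, ethanol, acetonitrile, ethyl acetate or acetone and shaken 24-72 h at 25 °C. Filtered through 0.22 μm membrane, diluted, and quantified by HPLC on a C18 column with methanol/water 70/30 mobile phase and UV 251 nm. n=3, mean ± SD.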

[6] = Stability of the compound in pH 7 buffer solution at 100 uM up to 168 hrs by HPLC analysis; assay type: physicochemical; conditions: pH 7, 168 h
In short: (§3)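 Compound added to pH 4, 7 or 9 buffers at 100 μM final and shaken at 100 rpm, 37 °C. Sampled at 0–168 h (pH 4 and 7) or 0–15 h (pH 9) and analysed by HPLC on C18 with acetonitrile/water containing 0.1% triethylamine (70/30) and UV 248 nm.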

[7] = Drug degradation in pH 9 buffer solution at 100 uM after 15 hrs by HPLC analysis; in short: as §3
[8] = test system: Liver; test: Prodrug activation in human liver microsomes assessed as 2-Amino-N-(2-methoxyphenyl)-6-((4-nitrophenyl)sulfonyl)benzamide formation at 1.5 mg/ml after 20 mins in presence of NADPH by HPLC analysis; assay type: microsome
In short: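 Prodrug (1.5 mg/mL stock, 1.5 μL) incubated with human liver microsomes in 0.1 M phosphate buffer pH 7.4 with NADPH-generating system at 37 °C for 0, 5, 10, 15, 20 and 40 min. Stopped with methanol, centrifuged, supernatant dried under nitrogen, redissolved in mobile phase, analysed by HPLC and HPLC-MS.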

[9] = test system: Plasma; test: Protein binding in Sprague-Dawley rat plasma up to 30 ug/ml after 2 hrs by HPLC analysis; assay type: ADME, cell-free
In short: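 Heparinized arterial plasma from male and female Sprague-Dawley rats incubated with compound at final 30, 20 or 5 μg/mL, 37 °C for 2 h. Free drug separated by 30 kD ultrafiltration (2000 g, 4 °C, 15 min) and measured by HPLC with UV 251 nm; binding = (Dt − Df)/Dt × 100%.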

[10] = test system: Human immunodeficiency virus 1; test: Inhibition of HIV1 Vif expressed in TREX-hVif-15 cells co-expressing EYFP-N1-tagged human A3G assessed as reduction in Vif-mediated A3G degradation after 48 hrs by flow cytometry; assay type: cell-based
In short: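 TREX-hvif-15 cells, in which Vif is under Tet-On control, were plated at 2×10^5 cells/well and grown overnight. At about 80% confluence they were transfected with EYFP-N1-hA3G. After 6 h the cells were washed, and compounds at varied concentrations were added together with doxycycline to induce Vif. Cells were trypsin-harvested 48 h post-transfection, and EYFP-positive cells were measured by flow cytometry. The no-Vif condition was set to 100%.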

[11] = test system: Human immunodeficiency virus 1; test: Inhibition of HIV1 Vif expressed in TREX-hVif-15 cells co-expressing HA-tagged A3G assessed as reduction in Vif-mediated A3G degradation by measuring increase in A3G expression after 48 hrs by Western blot method; assay type: cell-based
In short: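 TREX-hvif-15 cells were plated at 2×10^5 cells/well and transfected at about 80% confluence with pcDNA3.1-APOBEC3G-HA. At 6 h they were washed and given fresh DMEM/10% FBS, graded compound concentrations, and 0.1 µg/mL doxycycline to induce Vif. Total protein was extracted 48 h post-transfection, and HA tag, Vif and β-actin were read by western blot.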

[12] = Cytotoxicity against human PBMC assessed as reduction in cell viability after 7 days by MTT assay; assay type: cell-based; in short: as §1
[13] = test system: Human immunodeficiency virus 1; test: Antiviral activity against HIV1 subtype B/C isolate KM018 infected in human PBMC assessed as reduction in p24 level after 7 days by ELISA; assay type: functional; conditions: Human immunodeficiency virus 1, subtype B/C isolate KM018, 168 h
[14] = test system: Human immunodeficiency virus 1; test: Antiviral activity against HIV1 subtype B isolate SF162 infected in human PBMC assessed as reduction in p24 level after 7 days by ELISA; assay type: functional; conditions: Human immunodeficiency virus 1, subtype B isolate SF162, 168 h
[15] = test system: Human immunodeficiency virus 1; test: Antiviral activity against HIV1 subtype CRF01-AE isolate TC-1 infected in human PBMC assessed as assessed as reduction in p24 level after 7 days by ELISA; assay type: functional; conditions: Human immunodeficiency virus 1, subtype CRF01-AE isolate TC-1, 168 h
[16] = test system: Human immunodeficiency virus 1; test: Antiviral activity against HIV1 subtype CRF01-AE isolate WAN infected in human PBMC assessed as assessed as reduction in p24 level after 7 days by ELISA; assay type: functional; conditions: Human immunodeficiency virus 1, subtype CRF01-AE isolate WAN, 168 h
[17] = Solubility in methanol after 24 to 72 hrs by HPLC based shake flask method; assay type: physicochemical; in short: as §2
[18] = Solubility in ethanol after 24 to 72 hrs by HPLC based shake flask method; assay type: physicochemical; in short: as §2
[19] = Solubility in acetonitrile after 24 to 72 hrs by HPLC based shake flask method; assay type: physicochemical; in short: as §2
[20] = Solubility in ethylacetate after 24 to 72 hrs by HPLC based shake flask method; assay type: physicochemical; in short: as §2
[21] = Solubility in acetone after 24 to 72 hrs by HPLC based shake flask method; assay type: physicochemical; in short: as §2
[22] = test system: Human immunodeficiency virus 1; test: Inhibition of HIV1 NL4-3 Vif expressed in 293T cells co-expressing HA-tagged A3G assessed as reduction in Vif-mediated A3G degradation by measuring increase in A3G expression after 48 hrs by Western blot method; assay type: cell-based
In short: (§4)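 293T cells were plated at 2×10^5 cells/well, grown overnight, and co-transfected at about 80% confluence with pcDNA3.1-APOBEC3G-HA and pNL4-3 (Lipofectamine 2000). Medium was replaced at 6 h with DMEM/10% FBS, then compounds were added at a range of concentrations for 48 h. HA tag, Vif, p24 and β-actin (internal control) in total lysates were read by western blot.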

[23] = test system: Human immunodeficiency virus 1; test: Antiviral activity against HIV1 NL4-3 infected in 293T cells expressing HA-tagged A3G assessed as reduction in Vif expression after 48 hrs by Western blot method; assay type: functional, cell-based; in short: as §4
[24] = 1-octanol/water partition co-efficient, log P of the compound after 2 hrs by shake-flask method; assay type: physicochemical
In short: (§5)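 Octanol and water mutually pre-saturated 24 h at 37 °C; excess compound dissolved in octanol phase by sonication, centrifuged, supernatant mixed 1:1 (v/v) with aqueous phase. Shaken at 120 rpm, 37 °C for 2, 4 or 7 h; phases separated by centrifugation and quantified by HPLC, in triplicate. Log P = lg(Co/Cw).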

[25] = 1-octanol/water partition co-efficient, log P of the compound after 4 hrs by shake-flask method; assay type: physicochemical; in short: as §5
[26] = 1-octanol/water partition co-efficient, log P of the compound after 7 hrs by shake-flask method; assay type: physicochemical; in short: as §5
[27] = N-octanol/water partition co-efficient, log P of the compound in octanol to water phase ratio of 1:1 up to 7 hrs by shake-flask method; assay type: physicochemical
[28] = N-octanol/water partition co-efficient, log P of the compound in octanol to water phase ratio of 1:4 up to 7 hrs by shake-flask method; assay type: physicochemical
[29] = N-octanol/water partition co-efficient, log P of the compound in octanol to water phase ratio of 1:9 up to 7 hrs by shake-flask method; assay type: physicochemical
[30] = test system: Human immunodeficiency virus 1; test: Antiviral activity against HIV1 isolate TC-1 infected in human PBMC assessed as inhibition of p24 expression up to 20 uM after 7 days by Western blot method
[31] = test system: Human immunodeficiency virus 1; test: Antiviral activity against HIV1 isolate TC-1 infected in human PBMC expressing HA-tagged A3G assessed as downregulation of Vif expression after 7 days by Western blot method
[32] = test system: Human immunodeficiency virus 1; test: Inhibition of HIV1 isolate TC-1 Vif infected in […]-stimulated human PBMC expressing HA-tagged A3G assessed as reduction in Vif-mediated A3G degradation up to 20 uM after 7 days by Western blot method

With COc1ccccc1NC(=O)c1c(NC(=O)CN)cccc1S(=O)(=O)c1ccc([N+](=O)[O-])cc1 the remaining at 180 h, 100 µM [1] was 50%, the CC50 at 168 h [2] was 196 µM and the EC50 [3] was 0.248 µM. For the same compound, the “Ratio CC50/EC50” value [4] was 790, the solubility thermodynamic [5] was 1730 µg/mL (≈ 3.57 mM) and the Stability [6] was “Stable”. For the same compound, the Drug degradation [7] was greater than 90% and the Drug metabolism [8] was “Metabolite_Detected”.

With COc1ccccc1NC(=O)c1c(N)cccc1S(=O)(=O)c1ccc([N+](=O)[O-])cc1 the PPB [9] was “Active”, the CC50 at 168 h [2] was no less than 462 µM and the EC50 [3] was 1.4 to 1.54 µM. The “Ratio CC50/EC50” value [4] was 300, the inhibition [10] was “Dose-dependent effect” and the inhibition [11] was “Dose-dependent effect”. For the same compound, the CC50 at 168 h [12] was greater than 468 µM, the EC50 [13] was 17.8 µM and the EC50 [14] was 17.8 µM. It also gave an EC50 [15] of 0.522 µM, an EC50 [16] of 2.95 µM and a solubility thermodynamic [5] of 0.66 µg/mL (≈ 0.00154 mM). For the same compound, the solubility thermodynamic [17] was 814 µg/mL (≈ 1.9 mM), the solubility thermodynamic [18] was 284 µg/mL (≈ 0.664 mM) and the solubility thermodynamic [19] was 9090 µg/mL (≈ 21.3 mM). For the same compound, the solubility thermodynamic [20] was 4380 µg/mL (≈ 10.2 mM), the solubility thermodynamic [21] was 22400 µg/mL (≈ 52.4 mM) and the inhibition [22] was “Dose-dependent effect”. For the same compound, the Activity [23] was “Dose-dependent effect”, the logP at 2 h [24] was 2.41 and the logP at 4 h [25] was 2.4. It also gave a logP at 7 h [26] of 2.4, a logP at 7 h [27] of 2.4 and a logP at 7 h [28] of 2.53. For the same compound, the logP at 7 h [29] was 2.55, the inhibition [30] was “Active” and the Activity [31] was “Active”. For the same compound, the inhibition [32] was “Active”.
